Data reported in ChEMBL document CHEMBL3351225, “Design, synthesis, and structure-activity and structure-pharmacokinetic relationship studies of novel [6,6,5] tricyclic fused oxazolidinones leading to the discovery of a potent, selective, and orally bioavailable FXa inhibitor” (J Med Chem, 2014).

Assays:
Prothrombin = Prothrombin (Homo sapiens, UniProt P00734); assay: Inhibition of human factor 2a using L-pyro-Glu-Pro-ArgpNA, S-2366 chromogenic substrate
Outline: (§1)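 Human enzyme and inhibitor were premixed and preincubated, then the chromogenic substrate was added. Substrate levels: 300 μM S-2765 (FXa, trypsin); 200 μM S-2366 (FIIa); 2 mM S-2366 (FVIIa, FXIa). pNA release was monitored continuously at 405 nm for 20 min at 37 °C. IC50 was obtained by nonlinear regression.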

V79 = assay: Toxicity in Chinese hamster V79 cells by micronucleus Assay; assay type: cell-based, Cricetulus griseus
Rattus norvegicus [1] = assay: Antithrombotic activity in rat model of arteriovenous shunt-induced thrombosis assessed as reduction in thrombus formation dosed orally 60 mins before shunt opening; conditions: po
Rattus norvegicus [2] = assay: Toxicity in rat assessed as induction of food intake changes at 50 mg/kg, po dosed once daily for 2 weeks; assay type: organism-based; parameters: dose 50 mg/kg, route oral; conditions: in vivo, 336 h
Outline: (§2)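 Subacute toxicity in rats: oral dosing once daily for 2 weeks at 50 mg/kg (medium) or 100 mg/kg (high). Behavior, body weight, food intake, organ coefficients and survival rate were monitored.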

Rattus norvegicus [3] = assay: Toxicity in rat assessed as induction of food intake changes at 100 mg/kg, po dosed once daily for 2 weeks; assay type: organism-based; parameters: dose 100 mg/kg, route oral; conditions: in vivo, 336 h; outline: as §2
Rattus norvegicus [4] = assay: Induction of tail bleeding in rat assessed as prolongation of bleeding time dosed orally 60 mins before surgery; assay type: organism-based; conditions: in vivo, po, 1 h
Outline: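 Anesthetized rats were dosed orally with compound suspended in 0.5% CMC-Na, or vehicle, 60 min before the tail was transected 4 mm from the tip. The tail was immersed vertically in saline at 37 °C. Bleeding time was taken as the point when flow ceased for >30 s, with a 30 min maximum.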

Cytochrome P450 1A2 = molecular target: T1, Cytochrome P450 1A2 (Homo sapiens, UniProt P05177); assay: Inhibition of CYP1A2 (unknown origin); assay type: ADME
T1 sequence (P05177 whole entry): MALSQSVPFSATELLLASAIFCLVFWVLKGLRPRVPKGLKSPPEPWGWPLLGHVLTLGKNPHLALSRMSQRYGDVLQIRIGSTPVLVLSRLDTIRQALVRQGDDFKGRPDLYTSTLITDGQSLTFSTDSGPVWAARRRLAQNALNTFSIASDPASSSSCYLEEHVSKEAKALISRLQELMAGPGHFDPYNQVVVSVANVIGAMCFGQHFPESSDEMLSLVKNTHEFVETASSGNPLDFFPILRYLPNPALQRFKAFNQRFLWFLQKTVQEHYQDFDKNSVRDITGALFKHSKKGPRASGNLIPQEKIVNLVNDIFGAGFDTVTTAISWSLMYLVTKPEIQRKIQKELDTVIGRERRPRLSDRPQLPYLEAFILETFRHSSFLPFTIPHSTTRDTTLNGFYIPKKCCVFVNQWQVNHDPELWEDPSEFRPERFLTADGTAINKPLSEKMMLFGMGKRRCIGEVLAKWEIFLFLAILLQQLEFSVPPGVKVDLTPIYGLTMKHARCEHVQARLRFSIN

[5] = Volume of distribution at steady state in Beagle dog at 0.5 mg/kg, iv; assay type: ADME, organism-based, Canis lupus familiaris; parameters: dose 0.5 mg/kg, route intravenous; conditions: in vivo, read-out: Vdss
Outline: (§3)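 Male dogs, three per group. Dosed orally at 1 mg/kg or by intravenous infusion at 0.5 mg/kg. Vehicle was 5% DMSO + 5% Tween-80 in 90% saline, or 10% DMSO + 10% Tween-80 + 80% PEG400 for the reference drug. Foreleg blood samples were quantified by LC-MS. Parameters came from noncompartmental analysis of mean plasma concentrations.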

Rattus norvegicus [6] = assay: Toxicity in rat assessed as survival rate changes at 100 mg/kg, po dosed once daily for 2 weeks; assay type: organism-based; parameters: dose 100 mg/kg, route oral; conditions: in vivo, 336 h; outline: as §2
[7] = AUC (0 to infinity) in Sprague-Dawley rat at 3 mg/kg, iv; assay type: ADME, organism-based; parameters: time infinity, dose 3 mg/kg, route intravenous; conditions: plasma
Outline: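 Male Sprague-Dawley rats, 200−220 g, four per group. Vehicle was 5% DMSO + 5% Tween-80 in 90% saline. The reference drug was given in 10% DMSO + 10% Tween-80 + 80% PEG400 (40% solution in saline). Serial retrobulbar vein samples were quantified by LC-MS. Parameters came from noncompartmental analysis of mean plasma concentrations.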

Cytochrome P450 2C19 = Cytochrome P450 2C19 (Homo sapiens, UniProt P33261); assay: Inhibition of CYP2C19 (unknown origin); assay type: ADME
Sequence of Cytochrome P450 2C19 (P33261 whole entry): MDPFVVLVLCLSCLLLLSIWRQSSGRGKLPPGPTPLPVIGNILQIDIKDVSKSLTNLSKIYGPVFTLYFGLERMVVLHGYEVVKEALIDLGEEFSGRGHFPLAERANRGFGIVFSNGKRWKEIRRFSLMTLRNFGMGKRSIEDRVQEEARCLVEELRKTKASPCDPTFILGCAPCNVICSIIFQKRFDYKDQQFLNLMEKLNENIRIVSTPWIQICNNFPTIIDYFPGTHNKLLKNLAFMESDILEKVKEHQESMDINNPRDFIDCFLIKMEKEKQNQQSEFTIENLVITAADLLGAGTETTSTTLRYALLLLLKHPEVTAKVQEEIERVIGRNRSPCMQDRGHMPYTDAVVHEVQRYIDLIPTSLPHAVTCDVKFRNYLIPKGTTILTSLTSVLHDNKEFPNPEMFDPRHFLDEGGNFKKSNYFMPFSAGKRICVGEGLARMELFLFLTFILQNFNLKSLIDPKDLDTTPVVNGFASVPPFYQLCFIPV

Coagulation factor XI = Coagulation factor XI (Homo sapiens, UniProt P03951); assay: Inhibition of human factor 11a using S-2366 chromogenic substrate; outline: as §1
Sequence of Coagulation factor XI (P03951 19-387 limits assumed): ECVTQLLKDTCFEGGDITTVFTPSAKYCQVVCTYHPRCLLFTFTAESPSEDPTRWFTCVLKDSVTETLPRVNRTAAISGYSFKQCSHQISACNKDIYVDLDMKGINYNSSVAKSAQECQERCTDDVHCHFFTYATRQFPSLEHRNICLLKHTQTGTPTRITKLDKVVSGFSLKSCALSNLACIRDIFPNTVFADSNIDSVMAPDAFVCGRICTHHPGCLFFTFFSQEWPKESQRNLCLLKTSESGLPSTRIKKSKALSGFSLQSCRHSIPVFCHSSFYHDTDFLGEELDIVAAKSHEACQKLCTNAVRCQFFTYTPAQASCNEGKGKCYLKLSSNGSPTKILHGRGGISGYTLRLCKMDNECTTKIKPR
Sequence of Coagulation factor XI (P03951 388-625 limits assumed): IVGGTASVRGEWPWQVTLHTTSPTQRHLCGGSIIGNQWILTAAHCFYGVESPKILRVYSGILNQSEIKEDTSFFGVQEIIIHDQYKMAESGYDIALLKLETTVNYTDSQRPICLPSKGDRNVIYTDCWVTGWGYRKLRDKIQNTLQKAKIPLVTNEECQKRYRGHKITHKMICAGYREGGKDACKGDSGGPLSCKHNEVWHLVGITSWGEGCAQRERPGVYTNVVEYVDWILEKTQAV

[8] = Oral bioavailability in Beagle dog at 1 mg/kg; assay type: ADME, organism-based, Canis lupus familiaris; conditions: in vivo; outline: as §3
Rattus norvegicus [9] = assay: Toxicity in rat assessed as induction of body weight changes at 50 mg/kg, po dosed once daily for 2 weeks; assay type: organism-based; parameters: dose 50 mg/kg, route oral; conditions: in vivo, 336 h; outline: as §2
Cytochrome P450 3A4 = Cytochrome P450 3A4 (Homo sapiens, UniProt P08684); assay: Inhibition of CYP3A4 (unknown origin); assay type: ADME
Sequence of Cytochrome P450 3A4 (P08684 whole entry): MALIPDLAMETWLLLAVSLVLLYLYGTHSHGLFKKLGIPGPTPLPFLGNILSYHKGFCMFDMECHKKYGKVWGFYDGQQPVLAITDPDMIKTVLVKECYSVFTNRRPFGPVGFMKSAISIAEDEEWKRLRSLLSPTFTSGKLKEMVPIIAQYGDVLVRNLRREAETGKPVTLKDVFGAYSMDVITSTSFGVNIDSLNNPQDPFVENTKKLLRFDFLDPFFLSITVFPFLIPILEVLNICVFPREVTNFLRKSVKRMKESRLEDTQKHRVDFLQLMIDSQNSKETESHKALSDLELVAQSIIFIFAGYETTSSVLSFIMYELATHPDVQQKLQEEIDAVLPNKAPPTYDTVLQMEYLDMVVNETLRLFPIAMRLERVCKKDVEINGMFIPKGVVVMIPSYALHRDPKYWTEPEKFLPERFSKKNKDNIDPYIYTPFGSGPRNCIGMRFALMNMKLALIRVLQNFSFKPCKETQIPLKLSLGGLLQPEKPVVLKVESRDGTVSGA

[10] = Plasma clearance in Beagle dog at 0.5 mg/kg, iv; assay type: ADME, organism-based, Canis lupus familiaris; parameters: dose 0.5 mg/kg, route intravenous; outline: as §3
[11] = Tmax in Beagle dog at 1 mg/kg, po; assay type: ADME, organism-based, Canis lupus familiaris; parameters: dose 1 mg/kg, route oral; conditions: in vivo; outline: as §3
Coagulation factor X = Coagulation factor X (Homo sapiens, UniProt P00742); assay: Inhibition of human factor 10a using N-Z-D-Arg-Gly-Arg-pNA, S-2765 chromogenic substrate
Sequence of Coagulation factor X (P00742 41-179 limits assumed): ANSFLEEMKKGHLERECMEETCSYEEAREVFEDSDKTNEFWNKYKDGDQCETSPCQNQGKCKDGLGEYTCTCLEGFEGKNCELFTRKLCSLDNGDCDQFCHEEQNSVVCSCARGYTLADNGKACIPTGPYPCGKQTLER
Sequence of Coagulation factor X (P00742 235-488 limits assumed): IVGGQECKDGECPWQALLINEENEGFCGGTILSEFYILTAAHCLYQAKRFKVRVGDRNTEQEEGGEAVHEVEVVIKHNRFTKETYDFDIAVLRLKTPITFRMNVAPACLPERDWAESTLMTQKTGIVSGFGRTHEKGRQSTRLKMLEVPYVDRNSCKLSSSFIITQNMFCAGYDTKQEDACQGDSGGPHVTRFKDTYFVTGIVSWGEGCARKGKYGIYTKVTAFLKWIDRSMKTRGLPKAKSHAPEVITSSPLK

O=C(NC[C@@H]1OC(=O)N2c3ccc(N4CCOCC4=O)cc3OC[C@@H]12)c1ccc(Cl)s1
IC50 (Prothrombin): > 100 µM
Activity (V79): Non-toxic
ED50 (Rattus norvegicus [1]): 5.28 mg/kg
Activity (Rattus norvegicus [2]): Non-toxic
Activity (Rattus norvegicus [3]): Non-toxic
Activity (Rattus norvegicus [4]): Dose-dependent effect
IC50 (Cytochrome P450 1A2): > 200 µM
Vd [5]: 1.7 L/kg
Activity (Rattus norvegicus [6]): Non-toxic
AUC(0-inf) [7]: 15.3 µg·h/mL
IC50 (Cytochrome P450 2C19): > 200 µM
IC50 (Coagulation factor XI): > 100 µM
bioavailability [8]: 92%
Activity (Rattus norvegicus [9]): Non-toxic
IC50 (Cytochrome P450 3A4): 85.1 µM
clearance [10]: 0.4 L/h/kg
Tmax [11]: 30 min
IC50 (Coagulation factor X): 0.00341 µM
